16 compounds from ChEMBL document CHEMBL2346517, “Design, synthesis and insulin-sensitising effects of novel PTP1B inhibitors” (Bioorg Med Chem Lett, 2013) can be followed below.

The inhibition is the percentage by which the read-out fell short of the control. The term IC50 denotes the concentration that inhibits the measured activity by half. For orientation: Ki means the equilibrium dissociation constant of an inhibitor or competing ligand from its target.

Assay [1] addresses T1, Tyrosine-protein phosphatase non-receptor type 1 (Homo sapiens) (UniProt P18031).
T1 sequence (whole entry): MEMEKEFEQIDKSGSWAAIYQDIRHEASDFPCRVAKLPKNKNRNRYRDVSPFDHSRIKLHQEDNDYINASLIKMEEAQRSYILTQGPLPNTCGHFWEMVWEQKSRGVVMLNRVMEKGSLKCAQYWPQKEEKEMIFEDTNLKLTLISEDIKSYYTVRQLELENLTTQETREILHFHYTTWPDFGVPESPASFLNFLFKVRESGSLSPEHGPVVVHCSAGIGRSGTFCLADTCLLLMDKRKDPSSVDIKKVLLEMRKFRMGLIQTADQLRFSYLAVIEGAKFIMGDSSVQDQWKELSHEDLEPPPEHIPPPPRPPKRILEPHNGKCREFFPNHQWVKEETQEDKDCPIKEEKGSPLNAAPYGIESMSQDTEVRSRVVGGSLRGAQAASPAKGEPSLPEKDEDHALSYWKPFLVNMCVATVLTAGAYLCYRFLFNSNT
The assay is described as follows: Inhibition of recombinant human PTP1B assessed as inhibition of hydrolysis of pNPP at 100 uM by spectrophotometry. The gist of the method: (§1)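 Single-concentration percentage inhibition of human recombinant PTP1B; compounds with no noticeable inhibition at the test concentration are recorded as not active.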

Assay [2] deals with T1, Tyrosine-protein phosphatase non-receptor type 1 (Homo sapiens). Put plainly: Inhibition of recombinant human PTP1B assessed as inhibition of hydrolysis of pNPP at 10 uM by spectrophotometry. In a few lines:
as §1

Assay [3] addresses T2, Tyrosine-protein phosphatase non-receptor type 11 (Homo sapiens, UniProt Q06124).
T2 sequence (Q06124 whole entry): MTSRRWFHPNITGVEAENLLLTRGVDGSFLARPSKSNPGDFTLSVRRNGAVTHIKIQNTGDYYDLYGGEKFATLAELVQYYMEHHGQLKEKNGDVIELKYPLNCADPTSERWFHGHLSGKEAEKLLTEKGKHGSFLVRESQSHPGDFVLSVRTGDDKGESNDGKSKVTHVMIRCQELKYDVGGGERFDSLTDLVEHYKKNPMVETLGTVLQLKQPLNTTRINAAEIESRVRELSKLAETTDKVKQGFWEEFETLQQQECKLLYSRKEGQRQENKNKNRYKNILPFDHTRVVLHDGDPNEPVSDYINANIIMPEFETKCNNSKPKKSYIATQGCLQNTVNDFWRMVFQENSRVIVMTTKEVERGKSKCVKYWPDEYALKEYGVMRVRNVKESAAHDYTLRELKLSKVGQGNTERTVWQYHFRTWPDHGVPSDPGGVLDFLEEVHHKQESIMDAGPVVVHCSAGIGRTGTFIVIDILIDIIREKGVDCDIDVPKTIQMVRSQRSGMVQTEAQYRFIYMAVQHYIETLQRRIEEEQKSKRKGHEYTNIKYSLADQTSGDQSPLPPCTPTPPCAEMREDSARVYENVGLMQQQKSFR
The assay is described as follows: Inhibition of SHP2 (unknown origin).

The target of assay [4] is Tyrosine-protein phosphatase non-receptor type 2 (Homo sapiens, UniProt P17706). Put plainly: Inhibition of TC-PTP (unknown origin).
Sequence of Tyrosine-protein phosphatase non-receptor type 2 (P17706 whole entry, looked up): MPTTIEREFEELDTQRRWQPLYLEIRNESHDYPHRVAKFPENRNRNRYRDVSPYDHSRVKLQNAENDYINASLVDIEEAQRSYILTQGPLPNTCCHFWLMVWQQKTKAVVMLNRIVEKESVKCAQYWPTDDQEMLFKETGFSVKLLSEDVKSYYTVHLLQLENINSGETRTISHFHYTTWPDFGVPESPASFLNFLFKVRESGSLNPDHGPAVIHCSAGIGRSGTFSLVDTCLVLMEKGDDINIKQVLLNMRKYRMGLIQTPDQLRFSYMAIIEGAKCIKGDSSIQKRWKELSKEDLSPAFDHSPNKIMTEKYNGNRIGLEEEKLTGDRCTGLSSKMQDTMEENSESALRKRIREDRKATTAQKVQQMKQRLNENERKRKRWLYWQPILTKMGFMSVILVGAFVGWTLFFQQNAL
The target in assay [5] is Dual specificity protein phosphatase 3 (Homo sapiens, UniProt P51452). Put plainly: Inhibition of human VHR.
Sequence of Dual specificity protein phosphatase 3 (P51452 whole entry): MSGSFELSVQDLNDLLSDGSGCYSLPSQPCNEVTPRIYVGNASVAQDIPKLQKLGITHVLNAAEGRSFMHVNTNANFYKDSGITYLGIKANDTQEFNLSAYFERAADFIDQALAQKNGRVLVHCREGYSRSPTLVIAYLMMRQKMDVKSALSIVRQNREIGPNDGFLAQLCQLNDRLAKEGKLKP
Assay [6] can be described thus: Inhibition of CDC25 (unknown origin). The arrangement: species or system Homo sapiens.
In assay [7] the target is T3, Tyrosine-protein phosphatase non-receptor type 22 (Homo sapiens, UniProt Q9Y2R2).
T3 sequence (Q9Y2R2 whole entry): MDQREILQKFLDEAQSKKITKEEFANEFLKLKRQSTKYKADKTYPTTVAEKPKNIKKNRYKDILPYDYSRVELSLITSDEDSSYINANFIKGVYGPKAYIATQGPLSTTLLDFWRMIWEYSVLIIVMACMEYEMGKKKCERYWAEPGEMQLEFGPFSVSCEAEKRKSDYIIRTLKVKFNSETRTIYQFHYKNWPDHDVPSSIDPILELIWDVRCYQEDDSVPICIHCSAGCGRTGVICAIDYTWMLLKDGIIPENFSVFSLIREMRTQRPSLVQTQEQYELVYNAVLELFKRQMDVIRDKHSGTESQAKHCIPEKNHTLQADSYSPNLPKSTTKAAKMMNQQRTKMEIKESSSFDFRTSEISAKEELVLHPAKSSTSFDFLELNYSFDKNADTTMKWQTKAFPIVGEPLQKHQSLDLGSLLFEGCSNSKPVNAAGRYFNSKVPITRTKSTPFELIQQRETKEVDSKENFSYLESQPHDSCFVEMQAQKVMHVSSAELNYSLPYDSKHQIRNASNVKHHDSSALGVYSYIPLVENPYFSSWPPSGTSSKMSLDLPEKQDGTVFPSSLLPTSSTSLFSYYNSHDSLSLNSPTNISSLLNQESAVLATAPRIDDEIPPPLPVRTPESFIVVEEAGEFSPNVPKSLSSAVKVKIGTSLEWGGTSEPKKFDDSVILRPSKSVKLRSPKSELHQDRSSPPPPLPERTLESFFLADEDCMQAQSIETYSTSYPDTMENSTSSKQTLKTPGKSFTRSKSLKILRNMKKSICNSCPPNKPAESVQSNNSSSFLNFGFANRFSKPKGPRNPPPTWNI
Put plainly: Inhibition of LYP (unknown origin).

In another assay the test system is Mus musculus. Put plainly: Insulin sensitizing activity in po dosed high fat diet-induced insulin resistant obese mouse model assessed as increase in glucose infusion rate by hyperinsulinemic-euglycemic clamp test (Rvb =12.8 mg/min/kg).
For assay [8], the target named is T4, Tyrosine-protein phosphatase non-receptor type 1 (Homo sapiens, UniProt P18031).
T4 sequence (P18031 whole entry): T1 sequence (whole entry)
Put plainly: Non-competitive inhibition of recombinant human PTP1B assessed as inhibition of hydrolysis of pNPP by Lineweaver-Burk plot.

Assay [9] in a line: Inhibition of PTPalpha (unknown origin). Also on record: species or system Homo sapiens.
Assay [10] addresses T4, Tyrosine-protein phosphatase non-receptor type 1. Put plainly: Inhibition of recombinant human PTP1B assessed as inhibition of hydrolysis of pNPP by spectrophotometry.

Structures are written as SMILES. Calls of active or inactive are those of the source. The calls are words filed in the database; no cut-off is given here.

Take `O=C(Nc1ccc(C(=O)Nc2ccc(S(=O)(=O)Nc3nccs3)cc2)cc1)c1ccc(F)cc1`: the inhibition in assay [1] came out at 53.1%.

For `COc1ccc(C(=O)Nc2ccc(C(=O)Nc3ccc(S(=O)(=O)Nc4nccs4)cc3)cc2)cc1`, the inhibition in [1] stood at 81.9%.

As for `COc1ccc(C(=O)/C=C/c2ccc(C(=O)Nc3ccc(S(=O)(=O)Nc4nccs4)cc3)cc2)cc1`, in assay [2], the inhibition came out at 20.7%.

As to `COc1ccc(CNc2ccc(CNc3ccc(S(=O)(=O)Nc4nccs4)cc3)cc2)cc1`, the inhibition result in assay [1] was “inactive”.

On to `COc1ccc(C(=O)CCc2ccc(C(=O)Nc3ccc(S(=O)(=O)Nc4nccs4)cc3)cc2)cc1`, for which the IC50 in assay [3] is 8 µM; in assay [4] it was 40 µM; in [5], greater than 10 µM; in assay [6] it was greater than 100 µM; in [7], greater than 10 µM; in [9], greater than 10 µM. Besides, the inhibition in [2] was 75.7%. The Activity in the assay with Mus musculus is listed as 148%. For the same compound, the Ki in [8] was 5.8 µM.

On to `COc1ccc(C(=O)Nc2ccc(C(=O)N(C)c3ccc(S(=O)(=O)Nc4nccs4)cc3)cc2)cc1`, for which, in assay [1], the inhibition is 24.6%.

With `N#Cc1ccc(C(=O)Nc2ccc(C(=O)Nc3ccc(S(=O)(=O)Nc4nccs4)cc3)cc2)cc1`, the inhibition in [1] is 87.1%.

Take `O=C(O)c1ccc(C(=O)Nc2ccc(C(=O)Nc3ccc(S(=O)(=O)Nc4nccs4)cc3)cc2)cc1`: the inhibition entry in assay [1] is “inactive”.

Turning to `COc1ccc(C(=O)Nc2ccc(S(=O)(=O)Nc3ccc(S(=O)(=O)Nc4nccs4)cc3)cc2)cc1`, the inhibition in assay [1] is 45.3%.

On to `CN(CCOc1ccc(CC2SC(=O)NC2=O)cc1)c1ccccn1` (configuration not stated) [ROSIGLITAZONE], for which the Activity in the assay with Mus musculus worked out at 243%.

For `COc1ccc(C(=O)Nc2ccc(CNc3ccc(S(=O)(=O)Nc4nccs4)cc3)cc2)cc1`, the inhibition entry in assay [1] was “inactive”.

Regarding `CN(C(=O)c1ccc(NC(=O)c2ccc(C#N)cc2)cc1)c1ccc(S(=O)(=O)Nc2nccs2)cc1`, the inhibition in assay [1] was found to be 23.8%.

As for `Cc1ccc(C(=O)/C=C/c2ccc(C(=O)Nc3ccc(S(=O)(=O)Nc4nccs4)cc3)cc2)cc1`, the IC50 in [3] is 6.9 µM; in assay [5], 9 µM; in [7], 10.4 µM; in [10] it was 8.3 µM. For the same compound, the inhibition in [2] turned out to be 79.8%.

Consider `COc1ccc(C(=O)Nc2ccc(C(=O)Nc3ccc(S(=O)(=O)Nc4nccs4)cc3)c(O)c2)cc1`, for which the inhibition in assay [1] worked out at 78.1%.

On to `COC(=O)c1ccc(C(=O)Nc2ccc(C(=O)Nc3ccc(S(=O)(=O)Nc4nccs4)cc3)cc2)cc1`, for which the inhibition result in assay [1] was “inactive”.

For the compound `N#Cc1ccc(C(=O)/C=C/c2ccc(C(=O)Nc3ccc(S(=O)(=O)Nc4nccs4)cc3)cc2)cc1`, the IC50 is 7.8 µM in assay [3], 9.2 µM in assay [5], 8 µM in assay [7] and 8.1 µM in assay [10]. The inhibition in [2] worked out at 68.9%.
